Data published in ChEMBL document CHEMBL4834420, “Projected Dose Optimization of Amino- and Hydroxypyrrolidine Purine PI3Kδ Immunomodulators” (J Med Chem, 2021).

What was measured:
[1] = Apparent permeability in pig LLC-PK1 cells; format: ADME, cell-based, Sus scrofa
[2] = Intrinsic clearance in Beagle dog at 0.25 mg/kg, iv or 0.5 mg/kg, po; format: ADME, organism-based, Canis lupus familiaris; settings: in vivo
[3] = target: T1, Phosphatidylinositol 4,5-bisphosphate 3-kinase catalytic subunit delta isoform (Mus musculus) (UniProt O35904); assay: Inhibition of PI3Kdelta in Foxp3-GFP C57BL/6 mouse assessed as reduction in Treg population administered upto 7 days; settings: dose 30-100 mg/kg, time day <=7
T1 sequence (whole entry): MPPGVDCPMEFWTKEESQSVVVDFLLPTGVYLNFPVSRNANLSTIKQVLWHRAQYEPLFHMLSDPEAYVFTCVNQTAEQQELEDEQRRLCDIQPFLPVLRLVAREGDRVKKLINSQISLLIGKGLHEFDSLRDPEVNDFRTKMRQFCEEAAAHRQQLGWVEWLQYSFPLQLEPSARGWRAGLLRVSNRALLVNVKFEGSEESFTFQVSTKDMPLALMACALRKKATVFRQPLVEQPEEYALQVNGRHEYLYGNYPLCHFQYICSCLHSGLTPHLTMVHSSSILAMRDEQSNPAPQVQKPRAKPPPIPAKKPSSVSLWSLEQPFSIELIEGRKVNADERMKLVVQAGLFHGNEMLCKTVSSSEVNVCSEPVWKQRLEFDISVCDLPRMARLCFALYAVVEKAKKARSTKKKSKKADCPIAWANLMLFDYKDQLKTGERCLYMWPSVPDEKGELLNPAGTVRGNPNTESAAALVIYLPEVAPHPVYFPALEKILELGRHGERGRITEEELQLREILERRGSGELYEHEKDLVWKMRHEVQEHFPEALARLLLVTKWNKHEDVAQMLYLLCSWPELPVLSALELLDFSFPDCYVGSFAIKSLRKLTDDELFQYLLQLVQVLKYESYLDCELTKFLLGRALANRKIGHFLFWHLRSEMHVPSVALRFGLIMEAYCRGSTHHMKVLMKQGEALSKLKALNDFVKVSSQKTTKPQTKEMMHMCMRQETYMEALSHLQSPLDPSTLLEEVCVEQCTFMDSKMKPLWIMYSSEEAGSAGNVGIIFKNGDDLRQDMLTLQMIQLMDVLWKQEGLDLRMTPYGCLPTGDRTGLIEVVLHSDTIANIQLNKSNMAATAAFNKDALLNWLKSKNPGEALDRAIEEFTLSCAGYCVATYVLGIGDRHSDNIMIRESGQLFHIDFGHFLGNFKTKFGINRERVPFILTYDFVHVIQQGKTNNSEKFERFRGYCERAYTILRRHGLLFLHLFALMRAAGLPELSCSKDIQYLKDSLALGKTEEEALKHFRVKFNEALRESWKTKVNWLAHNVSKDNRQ
In short: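 C57BL/6 Foxp3-GFP reporter mice were dosed at 30 and 100 mg/kg/day for up to 7 days. Treg population was monitored by bioluminescence imaging 10 min after ip injection of 3 mg luciferin. Radiance was quantified as photons/s/cm²/steradian. Diphtheria toxin served as a positive control.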

[4] = Oral bioavailability in C57BL/6 mouse; format: ADME, organism-based; settings: in vivo
[5] = target: T2, Cytochrome P450 2C8 (Homo sapiens, UniProt P10632); assay: Inhibition of CYP2C8 (unknown origin); format: ADME
T2 sequence (P10632 whole entry): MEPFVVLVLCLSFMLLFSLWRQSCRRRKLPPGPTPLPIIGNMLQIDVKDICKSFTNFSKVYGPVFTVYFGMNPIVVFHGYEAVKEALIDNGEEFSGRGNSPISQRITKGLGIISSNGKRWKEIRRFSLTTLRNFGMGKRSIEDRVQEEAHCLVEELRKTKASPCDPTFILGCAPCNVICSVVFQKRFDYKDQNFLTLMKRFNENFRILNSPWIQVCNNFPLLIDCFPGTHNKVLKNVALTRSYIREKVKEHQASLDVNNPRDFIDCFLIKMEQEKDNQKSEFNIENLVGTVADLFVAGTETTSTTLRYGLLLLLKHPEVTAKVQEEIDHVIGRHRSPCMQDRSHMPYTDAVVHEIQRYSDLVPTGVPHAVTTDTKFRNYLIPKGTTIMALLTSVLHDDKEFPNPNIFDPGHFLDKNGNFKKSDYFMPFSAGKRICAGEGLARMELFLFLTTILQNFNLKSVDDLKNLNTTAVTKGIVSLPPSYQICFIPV

[6] = Unbound Trough plasma concentration Brown Norway rat at 10 mg/kg, po; format: ADME, organism-based; settings: in vivo
[7] = Plasma clearance in C57BL/6 mouse at 1 mg/kg, iv or 3 mg/kg, po; format: ADME, organism-based
[8] = target: T3, Solute carrier organic anion transporter family member 1B1 (Homo sapiens, UniProt Q9Y6L6); assay: Inhibition of OATP1B1 (unknown origin)
T3 sequence (Q9Y6L6 whole entry): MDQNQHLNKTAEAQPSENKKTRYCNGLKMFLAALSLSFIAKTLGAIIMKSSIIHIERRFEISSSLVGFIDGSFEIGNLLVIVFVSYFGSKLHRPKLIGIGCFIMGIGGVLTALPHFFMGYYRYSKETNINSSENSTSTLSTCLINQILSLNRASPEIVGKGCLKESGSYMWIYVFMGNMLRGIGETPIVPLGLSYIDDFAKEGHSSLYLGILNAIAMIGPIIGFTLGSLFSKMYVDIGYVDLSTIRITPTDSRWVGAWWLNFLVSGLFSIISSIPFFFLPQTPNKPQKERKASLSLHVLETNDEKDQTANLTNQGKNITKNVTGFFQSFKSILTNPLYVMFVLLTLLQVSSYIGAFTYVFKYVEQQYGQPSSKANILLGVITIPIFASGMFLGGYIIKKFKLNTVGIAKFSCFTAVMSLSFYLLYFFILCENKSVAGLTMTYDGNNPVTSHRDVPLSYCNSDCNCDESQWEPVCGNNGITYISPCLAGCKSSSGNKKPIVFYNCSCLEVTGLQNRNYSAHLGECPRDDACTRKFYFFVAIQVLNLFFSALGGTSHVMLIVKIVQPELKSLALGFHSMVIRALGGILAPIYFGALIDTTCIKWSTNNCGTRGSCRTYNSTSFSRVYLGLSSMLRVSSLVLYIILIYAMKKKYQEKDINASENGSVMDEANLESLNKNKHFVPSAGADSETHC

[9] = Inhibition of adenosine transporter in human HeLa cells assessed as reduction in [3H]adenosine uptake preincubated for 30 mins followed by [3H]adenosine addition and measured after 60 mins; format: cell-based
[10] = Half-life in Wistar Han rat; format: ADME; settings: in vivo

**Q.** With `CCn1c(-c2cnc(C)nc2)nc2c(N[C@H]3CCN(C(=O)C4CC4)C3)ncnc21` as the compound, how does the Papp [1] read?
**A.** Its Papp is 220 nm/s.

**Q.** What about the CL [2] of the same compound?
**A.** The CL was 0.372 L/h/kg.

**Q.** What about the Activity [3] of the same compound?
**A.** Its Activity is “Dose-Dependent Effect”.

**Q.** What about the bioavailability [4] of the same compound?
**A.** The bioavailability was 77%.

**Q.** And the IC50 [5]?
**A.** The IC50 was greater than 50 µM.

**Q.** And the fCmin [6]?
**A.** The fCmin was 8 nM.

**Q.** And the clearance [7]?
**A.** Its clearance is 2.7 L/h/kg.

**Q.** And the “inhibition (INH)” value [8]?
**A.** The value was “Not Active”.

**Q.** What about the IC50 [9] of the same compound?
**A.** Its IC50 is 5 µM.

**Q.** What about the half-life [10] of the same compound?
**A.** Its half-life is 2.7 h.
